In ChEMBL document CHEMBL3352284, “Synthesis of 7-halogenated isatin sulfonamides: nonradioactive counterparts of caspase-3/-7 inhibitor-based potential radiopharmaceuticals for molecular imaging of apoptosis” (J Med Chem, 2014):

Key:
[1] = target: T1, Caspase-7 (Homo sapiens, UniProt P55210); assay: Inhibition of human recombinant caspase 7 using Ac-DEVD-AMC substrate assessed as accumulation of cleaved fluorogenic product
T1 sequence (P55210 whole entry): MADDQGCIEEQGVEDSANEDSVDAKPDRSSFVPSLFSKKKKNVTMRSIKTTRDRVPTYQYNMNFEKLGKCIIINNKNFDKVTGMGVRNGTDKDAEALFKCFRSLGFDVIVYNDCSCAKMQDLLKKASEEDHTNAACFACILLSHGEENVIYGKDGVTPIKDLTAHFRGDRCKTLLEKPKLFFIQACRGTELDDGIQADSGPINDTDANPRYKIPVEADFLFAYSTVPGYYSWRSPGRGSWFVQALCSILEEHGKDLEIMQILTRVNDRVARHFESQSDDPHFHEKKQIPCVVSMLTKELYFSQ
In short: (§1)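 Inhibitor in DMSO (1−5%) at final 500 μM down to 5 pM in tenfold steps, preincubated 10 min. Peptide-AMC substrate then added (final 10 μM) and reacted 10 min at 37 °C. Released AMC read by fluorescence, excitation 360 nm, emission 460 nm.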

[2] = target: T2, Caspase-3 (Homo sapiens, UniProt P42574); assay: Inhibition of human recombinant caspase 3 using Ac-DEVD-AMC substrate assessed as accumulation of cleaved fluorogenic product; in short: as §1
T2 sequence (P42574 whole entry): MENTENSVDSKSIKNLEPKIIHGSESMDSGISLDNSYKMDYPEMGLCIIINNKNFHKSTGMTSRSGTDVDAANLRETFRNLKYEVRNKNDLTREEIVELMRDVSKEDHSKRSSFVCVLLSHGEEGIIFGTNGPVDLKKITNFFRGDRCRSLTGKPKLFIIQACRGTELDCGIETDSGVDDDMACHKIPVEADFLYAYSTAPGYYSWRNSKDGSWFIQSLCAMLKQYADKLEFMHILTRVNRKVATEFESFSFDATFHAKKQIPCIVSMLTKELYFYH

[3] = target: T3, Caspase-6 (Homo sapiens, UniProt P55212); assay: Inhibition of human recombinant caspase 6 using Ac-VEID-AMC substrate assessed as accumulation of cleaved fluorogenic product; in short: as §1
T3 sequence (P55212 whole entry): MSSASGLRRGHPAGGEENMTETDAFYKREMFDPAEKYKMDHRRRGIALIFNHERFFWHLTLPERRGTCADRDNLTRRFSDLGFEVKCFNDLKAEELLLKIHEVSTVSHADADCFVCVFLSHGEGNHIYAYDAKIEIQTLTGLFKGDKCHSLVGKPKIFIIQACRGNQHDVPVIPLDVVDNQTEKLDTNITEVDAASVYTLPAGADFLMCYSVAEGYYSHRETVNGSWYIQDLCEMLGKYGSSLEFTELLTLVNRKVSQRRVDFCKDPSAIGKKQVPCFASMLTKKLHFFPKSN

[4] = target: T4, Caspase-1 (Homo sapiens, UniProt P29466); assay: Inhibition of human recombinant caspase 1 using Ac-YVAD-AMC substrate assessed as accumulation of cleaved fluorogenic product; in short: as §1
T4 sequence (P29466 whole entry): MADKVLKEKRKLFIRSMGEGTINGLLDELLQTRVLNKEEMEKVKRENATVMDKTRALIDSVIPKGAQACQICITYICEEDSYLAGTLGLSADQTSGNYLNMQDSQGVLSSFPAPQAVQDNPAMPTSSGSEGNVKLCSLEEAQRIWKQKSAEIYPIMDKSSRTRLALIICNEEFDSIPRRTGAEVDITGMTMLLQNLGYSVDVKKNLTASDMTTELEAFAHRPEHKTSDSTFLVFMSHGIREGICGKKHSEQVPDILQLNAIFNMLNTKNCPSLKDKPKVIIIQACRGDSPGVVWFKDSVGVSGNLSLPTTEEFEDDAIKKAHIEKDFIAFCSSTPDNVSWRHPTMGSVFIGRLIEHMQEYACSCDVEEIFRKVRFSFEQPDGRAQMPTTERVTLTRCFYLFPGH

IC50 [1] [nM]	IC50 [2] [nM]	IC50 [3] [nM]	IC50 [4] [nM]	Structure (SMILES)
> 500000	> 500000	–	–	COC[C@@H]1CCCN1S(=O)(=O)c1cc(I)c2c(c1)C(=O)C(=O)N2
10500	1190	–	–	COC[C@@H]1CCCN1S(=O)(=O)c1cc(I)c2c(c1)C(=O)C(=O)N2C
20.1	210	–	–	CCN1C(=O)C(=O)c2cc(S(=O)(=O)N3CCC[C@H]3COC)cc(I)c21
42.4	124	–	–	CCCN1C(=O)C(=O)c2cc(S(=O)(=O)N3CCC[C@H]3COC)cc(I)c21
907	17.4	> 500000	> 500000	CCCCN1C(=O)C(=O)c2cc(S(=O)(=O)N3CCC[C@H]3COC)cc(I)c21
–	20.1	28500	> 500000	COC[C@@H]1CCCN1S(=O)(=O)c1cc(I)c2c(c1)C(=O)C(=O)N2CCCF
68.1	50.7	500000	500000	COC[C@@H]1CCCN1S(=O)(=O)c1cc(I)c2c(c1)C(=O)C(=O)N2CCCCF
279	33.2	500000	500000	COC[C@@H]1CCCN1S(=O)(=O)c1cc(I)c2c(c1)C(=O)C(=O)N2CCCCO
> 500000	> 500000	–	–	COC[C@@H]1CCCN1S(=O)(=O)c1cc(Br)c2c(c1)C(=O)C(=O)N2
553	353	–	–	COC[C@@H]1CCCN1S(=O)(=O)c1cc(Br)c2c(c1)C(=O)C(=O)N2C
–	133	–	–	CCN1C(=O)C(=O)c2cc(S(=O)(=O)N3CCC[C@H]3COC)cc(Br)c21
157	26.2	–	–	CCCN1C(=O)C(=O)c2cc(S(=O)(=O)N3CCC[C@H]3COC)cc(Br)c21
3.3	46.9	–	–	CCCCN1C(=O)C(=O)c2cc(S(=O)(=O)N3CCC[C@H]3COC)cc(Br)c21
20.1	81.4	–	–	COC[C@@H]1CCCN1S(=O)(=O)c1cc(Br)c2c(c1)C(=O)C(=O)N2CCCF
5.95	31.5	–	–	COC[C@@H]1CCCN1S(=O)(=O)c1cc(Br)c2c(c1)C(=O)C(=O)N2CCCCF
22.7	2.6	> 500000	> 500000	COC[C@@H]1CCCN1S(=O)(=O)c1cc(Br)c2c(c1)C(=O)C(=O)N2CCCCO
> 500000	> 500000	> 500000	500000	COC[C@@H]1CCCN1S(=O)(=O)c1cc(Cl)c2c(c1)C(=O)C(=O)N2
263	57.7	500000	500000	CCCCN1C(=O)C(=O)c2cc(S(=O)(=O)N3CCC[C@H]3COC)cc(Cl)c21
55.7	4.8	500000	2590	COC[C@@H]1CCCN1S(=O)(=O)c1cc(Cl)c2c(c1)C(=O)C(=O)N2CCCCF
6620	> 500000	> 500000	> 500000	COC[C@@H]1CCCN1S(=O)(=O)c1cc(F)c2c(c1)C(=O)C(=O)N2
9.7	2.9	78900	9970	CCCCN1C(=O)C(=O)c2cc(S(=O)(=O)N3CCC[C@H]3COC)cc(F)c21
39.3	41	12900	7430	COC[C@@H]1CCCN1S(=O)(=O)c1cc(F)c2c(c1)C(=O)C(=O)N2CCCCF
–	–	500000	> 500000	COC[C@@H]1CCCN1S(=O)(=O)c1ccc2c(c1)C(=O)C(=O)N2
